The source made the active and inactive calls. The rule behind the calls is not given here.
How the values were obtained:
Neutrophil elastase = biological target: T1, Neutrophil elastase (Homo sapiens, UniProt P08246); test: Inhibition of human neutrophil elastase using chromogenic substrate (N-MeOSuc-Ala-Ala-Pro-Val-p-nitroanilide after 120 mins
T1 sequence (P08246 whole entry): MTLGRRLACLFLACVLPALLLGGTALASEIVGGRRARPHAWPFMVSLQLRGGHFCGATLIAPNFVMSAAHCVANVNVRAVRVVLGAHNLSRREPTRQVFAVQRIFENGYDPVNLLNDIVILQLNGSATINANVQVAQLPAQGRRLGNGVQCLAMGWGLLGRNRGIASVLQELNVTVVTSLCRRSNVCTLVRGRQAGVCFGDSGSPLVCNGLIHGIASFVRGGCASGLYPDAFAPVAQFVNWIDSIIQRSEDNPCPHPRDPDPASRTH

Sus scrofa [1] = species: Sus scrofa; test: Inhibition of porcine pancreatic elastase using N-Suc-(L-Ala)3-p-nitroaniline at 600 molar excess
How it was run: (§1)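 Pre-incubation of PPE with 300- or 600-fold molar excess of inhibitor; residual activity measured with N-Suc-(L-Ala)3-p-nitroanilide.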

Sus scrofa [2] = species: Sus scrofa; test: Inhibition of porcine pancreatic elastase using N-Suc-(L-Ala)3-p-nitroaniline at 300 molar excess; how it was run: as §1
Sus scrofa [3] = species: Sus scrofa; test: Inhibition of porcine pancreatic elastase using N-Suc-(L-Ala)3-p-nitroaniline assessed as remaining activity at 2.5 to 500 uM after 15 mins
How it was run: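 PPE (5 µM) with inhibitor 2.5–500 µM in pH 7.25 HEPES, 15 min incubation; aliquots assayed for remaining activity (vt/v0) versus [I]/[E]0 ratio to estimate equivalents needed for inactivation.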

Sus scrofa [4] = species: Sus scrofa; test: Inhibition of porcine pancreatic elastase using N-Suc-(L-Ala)3-p-nitroaniline
Sus scrofa [5] = species: Sus scrofa; test: Inhibition of porcine pancreatic elastase using N-Suc-(L-Ala)3-p-nitroaniline at 50 to 500 uM; settings: TDE = time-dependent effect
[6] = Half life of the compound in phosphate buffer at pH 7.4; type: physicochemical
How it was run: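 Hydrolysis in phosphate buffer, pH 7.4, at 37 °C; half-life in min.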

Cathepsin G = biological target: T2, Cathepsin G (Homo sapiens, UniProt P08311); test: Inhibition of cathepsin G using Suc-Ala-Ala-Pro-Phe-p-nitroanilide as substrate after 30 mins
T2 sequence (P08311 whole entry): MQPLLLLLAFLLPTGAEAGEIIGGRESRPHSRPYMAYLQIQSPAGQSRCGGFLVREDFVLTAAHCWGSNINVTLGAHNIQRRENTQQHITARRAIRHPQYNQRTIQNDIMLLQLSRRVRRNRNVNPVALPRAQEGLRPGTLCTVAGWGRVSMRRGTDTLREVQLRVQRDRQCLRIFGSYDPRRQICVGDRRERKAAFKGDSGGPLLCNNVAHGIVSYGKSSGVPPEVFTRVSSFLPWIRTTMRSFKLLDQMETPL

[7] = Drug degradation in CD3ONa/CD3OD solution assessed as 2-(methoxycarbonyloxy)propan-2-yl 4-methoxybenzoylcarbamate formation at room temperature for 15 mins by 1H-NMR analysis in the presence of sodium methoxide; type: physicochemical; settings: 0.25 h
[8] = Drug degradation in CD3ONa/CD3OD solution assessed as methyl 4-methoxybenzoate formation at room temperature after 15 mins by 1H-NMR analysis in the presence of sodium methoxide; type: physicochemical; settings: 0.25 h
[9] = Drug degradation in methanol assessed as 2-(methoxycarbonyloxy)propan-2-yl 4-methoxybenzoylcarbamate formation at room temperature for 10 mins by TLC analysis in the presence of sodium methoxide; type: physicochemical
[10] = Drug degradation in methanol assessed as methyl 4-methoxybenzoate formation at room temperature for 10 mins by TLC analysis in the presence of sodium methoxide; type: physicochemical

Row | Structure (SMILES) | IC50 (Neutrophil elastase) [µM] | inhibition (Sus scrofa [2]) | Activity (Sus scrofa [3]) [%] | inhibition (Sus scrofa [4]) | inhibition (Sus scrofa [5]) | half-life [6] [min] | other results
1 | COc1ccc(N2C(=O)OC(C)C2=O)cc1 (stereo not drawn) | > 500 |  |  |  |  |  | inhibition (Sus scrofa [1]): inactive
2 | CC1(C)OC(=O)N(c2ccc([N+](=O)[O-])cc2)C1=O | > 500 | inactive |  |  |  |  | 
3 | Cc1ccc(S(=O)(=O)N2C(=O)OC(C)(C)C2=O)cc1 | 2.6 |  | < 20 | Dose-dependent effect | tde | 6.86 | 
4 | CC1(C)OC(=O)N(Cc2ccccc2)C1=O | 15.6 |  |  | Dose-dependent effect | tde |  | IC50 (Cathepsin G): 2.1 µM
5 | COc1ccc(C(=O)N2C(=O)OC(C)C2=O)cc1 (stereo not drawn) | > 500 |  | < 20 | Dose-dependent effect | tde |  | 
6 | CC1OC(=O)N(Cc2ccccc2)C1=O (stereo not drawn) | > 500 |  |  |  |  |  | inhibition (Sus scrofa [1]): inactive
7 | CC1OC(=O)N(c2ccc([N+](=O)[O-])cc2)C1=O (stereo not drawn) | > 500 | inactive |  |  |  | 38.7 | 
8 | COc1ccc(N2C(=O)OC(C)(C)C2=O)cc1 | > 500 | inactive |  |  |  |  | 
9 | COc1ccc(C(=O)N2C(=O)OC(C)(C)C2=O)cc1 | 10.2 |  | < 20 | Dose-dependent effect | tde | 16.7 | Drug degradation [7]: Active; Drug degradation [8]: Active; IC50 (Cathepsin G): 14.2 µM; Drug degradation [9]: Active; Drug degradation [10]: Active
10 | COc1ccc(C(=O)N2C(=O)OC(c3ccccc3)C2=O)cc1 (stereo not drawn) | 15.6 |  | < 20 | Dose-dependent effect | tde |  | 
